Drawing on the array DNA melting data of Ke et al. (doi:10.1101/2024.01.08.574731), this text covers folding enthalpy and Tm for 36 sequences.

Series [1] in a line: folding enthalpy; higher = less favourable; fluorescence melt of hairpins on a sequencing array, two-state fit. Conditions: sodium 0.088 M. An outline of the steps:
(§1)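 Folding enthalpy and melting temperature were estimated with bootstrapped two-state fits and combined across four replicates by inverse-variance weighting, with fitted temperatures raised by 9.35 °C to match UV melts. The data were Cy3 fluorescence of library hairpins, with annealed Cy3 and quencher oligos, on a sequenced MiSeq flow cell in 50 mM Na-HEPES pH 8.0, 25 mM NaCl, imaged in 2.5 °C steps up to 60 °C and normalised to pre-quench Cy3 and control constructs.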

A short description of series [2]: melting temperature; fluorescence melt of hairpins on a sequencing array, two-state fit, raised by 9.35 °C to match UV melts. The conditions noted are these: sodium 0.088 M. The procedure, abridged: as §1

Turning to GTTACAGGAAACTGCAAC (((.(((....))).))), the folding enthalpy in series [1] is -23.4 kcal/mol. Further, the Tm in series [2] worked out at 35.8 °C.

GTTACCCCGAAAGGGAAC (((..(((....)))))): the folding enthalpy in series [1] was -16.5 kcal/mol. In series [2], the Tm was found to be 32.9 °C.

On to GTTACCCGAAAGGGAAC (((.(((....)))))), for which the folding enthalpy in series [1] is -17.1 kcal/mol. Besides, the Tm in series [2] is 43.7 °C.

In the case of GTTACCGAAAGGTAAC ((((((....)))))), the folding enthalpy in series [1] is -34.6 kcal/mol. The Tm in series [2] turned out to be 66.4 °C.

With GTTACCGAAAGGTAGAAC ((((((....)))..))), in series [1], the folding enthalpy is -10.1 kcal/mol. For the same sequence, in series [2], the Tm came to 29.3 °C.

Turning to GTTACCGAAAGGTCTAAC ((((((....)))..))), the folding enthalpy in series [1] is -9.14 kcal/mol. The Tm in series [2] was found to be 29.2 °C.

For the sequence GTTACCGAAAGGTGTAAC ((((((....)))..))), in series [1], the folding enthalpy was -14.9 kcal/mol. The Tm in series [2] was 32.2 °C.

Regarding GTTACGGGAAACCGCAAC (((.(((....))).))), the folding enthalpy in series [1] is -26 kcal/mol. Further, in series [2], the Tm came to 41.7 °C.

Take GTTACTGAAAAGTAAC ((((((....)))))): the folding enthalpy in series [1] was -33.8 kcal/mol. Also, the Tm in series [2] was found to be 49.4 °C.

Consider GTTACTGGAAACAGTAAC (((((((....))))))), for which, in series [1], the folding enthalpy was -60.8 kcal/mol. Besides, in series [2], the Tm turned out to be 54.1 °C.

For the sequence GTTAGACGAAAGTCCAAC (((.(((....))).))), the folding enthalpy in series [1] is -17.3 kcal/mol. Further, the Tm in series [2] came to 38 °C.

GTTAGAGAAATCTAAC ((((((....)))))): in series [1], the folding enthalpy is -27.9 kcal/mol. The Tm in series [2] turned out to be 38.4 °C.

Turning to GTTAGAGGAAACTCTAGC (.(((((....))))).), in series [1], the folding enthalpy was -23.1 kcal/mol. Also, in series [2], the Tm was 34.5 °C.

Turning to GTTAGCCGAAAGGCGAAC (((.(((....))).))), in series [1], the folding enthalpy was -20.5 kcal/mol. The Tm in series [2] worked out at 57.6 °C.

GTTAGCGAAAGCTAAAC ((((((....))).))): the folding enthalpy in series [1] is -13.7 kcal/mol. The Tm in series [2] was determined as 46.5 °C.

With GTTAGCGAAAGCTATAAC ((((((....)))..))), the folding enthalpy in series [1] is -12.7 kcal/mol. Besides, the Tm in series [2] was 31.4 °C.

Regarding GTTAGCGAAAGCTCAAC ((((((....))).))), in series [1], the folding enthalpy is -11.8 kcal/mol. For the same sequence, in series [2], the Tm was determined as 32.7 °C.

GTTAGCGAAAGCTGGAAC ((((((....)))..))): in series [1], the folding enthalpy is -8.68 kcal/mol. For the same sequence, in series [2], the Tm was 27 °C.

Turning to GTTAGCGAAAGCTGTAAC ((((((....)))..))), the folding enthalpy in series [1] is -9.81 kcal/mol. Moreover, the Tm in series [2] came to 31.6 °C.

In the case of GTTAGCGGAAACACTAAC (((((.(....).))))), the folding enthalpy in series [1] was -30.3 kcal/mol. The Tm in series [2] is 36.6 °C.

For the sequence GTTAGCGGAAACGCCAAC (((.(((....))).))), in series [1], the folding enthalpy was -17.3 kcal/mol. Also, the Tm in series [2] was 37.4 °C.

Take GTTAGTCGAAAGACGAAC (((.(((....))).))): the folding enthalpy in series [1] is -25.6 kcal/mol. For the same sequence, the Tm in series [2] worked out at 49 °C.

With GTTAGTGGAAACGCTAAC (((((.(....).))))), the folding enthalpy in series [1] was -31.8 kcal/mol. The Tm in series [2] amounted to 45.3 °C.

With GTTAGTGGAAACGTTAAC ((((..(....)..)))), the folding enthalpy in series [1] was -10.1 kcal/mol. Further, the Tm in series [2] turned out to be 27.6 °C.

Consider GTTATACCGAAAGGTAAC (((..(((....)))))), for which, in series [1], the folding enthalpy was -10.4 kcal/mol. In addition, the Tm in series [2] is 32.8 °C.

In the case of GTTATACGAAAGTAGAAC (((.(((....))).))), the folding enthalpy in series [1] is -29.9 kcal/mol. Further, the Tm in series [2] turned out to be 45.1 °C.

Consider GTTATCCCGAAAGGGAAC (((..(((....)))))), for which the folding enthalpy in series [1] is -10 kcal/mol. Moreover, the Tm in series [2] was determined as 26.8 °C.

On to GTTATCCGAAAGGAAAC (((.(((....)))))), for which the folding enthalpy in series [1] was -14.5 kcal/mol. In addition, the Tm in series [2] worked out at 31.5 °C.

Turning to GTTATCCGAAAGGACAAC (((.(((....))).))), the folding enthalpy in series [1] was -26.3 kcal/mol. In addition, the Tm in series [2] amounted to 39.6 °C.

For the sequence GTTATCGAAAGATGAAC ((((((....))).))), the folding enthalpy in series [1] was -13.2 kcal/mol. Also, the Tm in series [2] came out at 26.4 °C.

With GTTATGCGAAAGCAGAAC (((.(((....))).))), the folding enthalpy in series [1] is -31.5 kcal/mol. Besides, in series [2], the Tm stood at 55.9 °C.

As to GTTATGGGAAACCATAGC (.(((((....))))).), the folding enthalpy in series [1] was -24.1 kcal/mol. In addition, in series [2], the Tm came to 36.9 °C.

As for GTTATTGGAAACAATAAC (((((((....))))))), the folding enthalpy in series [1] was -35 kcal/mol. Besides, the Tm in series [2] is 49.7 °C.

Regarding GTTCAACGAAAGTTAAAC (((.(((....))).))), the folding enthalpy in series [1] was -18.6 kcal/mol. In series [2], the Tm amounted to 30.7 °C.

For the sequence GTTCAAGAAATTGAAC ((((((....)))))), the folding enthalpy in series [1] was -29.2 kcal/mol. The Tm in series [2] worked out at 45.1 °C.

For the sequence GTTCAAGCGAAAGCTAAC (((..(((....)))))), the folding enthalpy in series [1] is -11.4 kcal/mol. Also, in series [2], the Tm came out at 24.9 °C.
